Assay results from different studies.
Lines come from different studies, so protocols differ.
Target: Serine/threonine-protein kinase Nek3 (NEK3, Homo sapiens, UniProt P51956)
Sequence (P51956 1-506, as in one of the studies): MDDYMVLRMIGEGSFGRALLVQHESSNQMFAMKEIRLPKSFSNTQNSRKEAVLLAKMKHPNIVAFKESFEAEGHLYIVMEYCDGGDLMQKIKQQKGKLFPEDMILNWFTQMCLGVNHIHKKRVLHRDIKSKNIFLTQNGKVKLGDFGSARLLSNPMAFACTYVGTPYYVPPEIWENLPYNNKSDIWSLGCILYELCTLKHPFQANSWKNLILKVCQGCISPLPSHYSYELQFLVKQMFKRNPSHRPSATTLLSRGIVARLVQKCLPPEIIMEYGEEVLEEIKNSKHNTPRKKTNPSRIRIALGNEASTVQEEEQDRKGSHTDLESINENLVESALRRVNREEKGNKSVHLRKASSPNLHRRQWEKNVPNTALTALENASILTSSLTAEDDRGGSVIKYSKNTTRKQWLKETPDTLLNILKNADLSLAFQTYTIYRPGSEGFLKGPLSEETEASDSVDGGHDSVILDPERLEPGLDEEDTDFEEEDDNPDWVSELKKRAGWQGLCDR

Structure (SMILES) | test | conditions | quantity | result
Cc1ccc(NC(=O)c2ccnc(C(F)(F)F)c2)cc1-c1cc(OCCO)nc(N2CCOCC2)c1 | binding | 1 µM | remaining binding | 95%
C=CC(=O)N1CCC[C@@H](n2nc(-c3ccc(Oc4ccccc4)cc3)c3c(N)ncnc32)C1 | enzyme activity, inhibitor | 1 µM | inhibition | 5%
Cc1cc(O)c(-c2ccc([C@@H](C)CN(C)C)cc2)c2c1[nH]c(=O)c1sccc12 | enzyme activity, inhibitor | 0.1 µM | inhibition | -5.15%
CC(C)S(=O)(=O)c1ccc2nccc(Nc3ccc4sc(C5CCCC5)nc4c3)c2c1 | enzyme activity, inhibitor | 1 µM | activity vs control | 111%
CCCCC(=O)Nc1ccc(-c2ccc3ncn(CCC)c(=O)c3c2)cn1 | binding, competition with immobilised ligand | 0.5 µM | remaining binding | 87%
C1=C/COCc2cc(ccc2OCCN2CCCC2)Nc2nccc(n2)-c2cccc(c2)COC/1 | binding | 0.1 µM | remaining binding | 82%
C=CC(=O)N1CCC([C@@H]2CCNc3c(C(N)=O)c(-c4ccc(Oc5ccccc5)cc4)nn32)CC1 | enzyme activity, inhibitor | 1 µM | inhibition | 44%
CN1CCN(C(=O)c2ccc(NC(=O)Nc3ccc(N(C)c4ccnc(Nc5ccc(CS(C)(=O)=O)cc5)n4)cc3)cc2)CC1 | binding | 1 µM | remaining binding | 66%
